For 15 compounds, GI50 and MIC results are on record in ChEMBL document CHEMBL3112463, “Synthesis and biological activity of polyalthenol and pentacyclindole analogues” (2014).

Common to all, as to format: functional
One experiment concerns WiDr. As to the kind of experiment: Antiproliferative activity against human WiDr cells assessed as growth inhibition after 48 hrs by SRB assay. In a few lines: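 WiDr cells seeded at 20,000 cells/well after trypsinization into antibiotic-containing medium (trypan blue viability >97%). Culture at 37 °C, 5% CO₂ with foetal calf serum and 2 mM L-glutamine. Exposure to triplicate compound dilutions from DMSO stocks (0.25% v/v DMSO control) started day 1, lasting 48 h. Fixed with ice-cold 50% TCA, 60 min at 4 °C, then SRB, OD 492 nm background-subtracted.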
Background: The SRB assay estimates cell density from bound dye.

Experiment [1] is described as follows: Antiproliferative activity against human HBL100 cells assessed as growth inhibition after 48 hrs by SRB assay. As to conditions: HBL-100, 48 h. The method in brief: (§1)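 Cells maintained at 37 °C, 5% CO₂ in medium with foetal calf serum and 2 mM L-glutamine. Trypsinized into antibiotic medium, >97% viable by trypan blue, plated at 10,000 cells/well. Triplicate dilutions from DMSO stocks (0.25% v/v DMSO control) added on day 1 for 48 h. TCA fixation (50%, 4 °C, 60 min), SRB stain, OD 492 nm corrected for medium-only blank.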

A further experiment relates to A549. Kind of experiment: Antiproliferative activity against human A549 cells assessed as growth inhibition after 48 hrs by SRB assay. The conditions noted are these: A549, 48 h. In a few lines:
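Cells kept in medium with foetal calf serum and 2 mM L-glutamine at 37 °C, 5% CO₂. Trypsinized, resuspended in penicillin/streptomycin medium, >97% trypan blue viability, seeded at 10,000 cells/well. Compounds from DMSO stocks (0.25% v/v DMSO control), triplicate dilutions, added day 1 for 48 h. Fixed with cold 50% TCA for 60 min at 4 °C, then SRB staining, OD 492 nm, background corrected.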

Another experiment has as its system HeLa. Kind of experiment: Antiproliferative activity against human HeLa cells assessed as growth inhibition after 48 hrs by SRB assay. The method in brief: as §1
The next experiment concerns T47D. Kind of experiment: Antiproliferative activity against human T47D cells assessed as growth inhibition after 48 hrs by SRB assay. In a few lines: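 T-47D cells grown at 37 °C, 5% CO₂ in serum- and 2 mM L-glutamine-containing medium. Trypsinized, viability >97% by trypan blue, seeded at 15,000 cells/well. Compounds added day 1 in triplicate dilutions (DMSO vehicle 0.25% v/v as control) for 48 h. Cold 50% TCA fixation 60 min at 4 °C, SRB read at 492 nm with blank correction.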

The test system of another experiment is SW1573. As to the kind of experiment: Antiproliferative activity against human SW1573 cells assessed as growth inhibition after 48 hrs by SRB assay. As to conditions: SW1573, 48 h. The method in brief: as §1
A further experiment concerns Staphylococcus aureus. As to the kind of experiment: Antimicrobial activity against Staphylococcus aureus ATCC 29213 after 24 hrs by broth microdilution method. As to conditions: ATCC 29213, 24 h. The method in brief:
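Bacteria grown on nutrient agar at 35–37 °C for 24 h, then suspended in normal saline to approx. […] by matching to 0.5 McFarland standard. Broth microdilution in Mueller Hinton broth with growth and sterility controls, compounds first dissolved in DMSO.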
(In general: In broth dilution the organism is exposed to a series of concentrations in liquid medium.)

In brackets after ≈: the same amount, converted by molar mass.

Consider `COC(=O)[C@@]1(C)CCC=C2[C@@H]1CC[C@@H](C)[C@]2(C)Cc1c[nH]c2ccc(Br)cc12`, for which the concentration for 50% growth inhibition (GI50) (usually the concentration giving 50% growth inhibition) is 20 µM with WiDr; 16 µM in experiment [1]; 15 µM in the experiment with A549; 10 µM in the experiment on HeLa; 16 µM with T47D; 12 µM with SW1573.

Consider `COC(=O)[C@@]1(C)CCC=C2[C@@H]1CC[C@@H](C)[C@]2(C)Cc1c[nH]c2ccc(F)cc12`, for which the GI50 with WiDr is 8 µM; in experiment [1], 4.8 µM; in the experiment with A549, 6.2 µM; with HeLa, 3.7 µM; with T47D it was 3.9 µM; in the experiment with SW1573, 7.3 µM.

As to `COC(=O)[C@@]1(C)CCC=C2[C@@H]1CC[C@@H](C)[C@]2(C)Cc1c[nH]c2ccc(OC)cc12`, the GI50 turned out to be 5.7 µM with WiDr; 2.1 µM in experiment [1]; 2.2 µM with A549; 1.2 µM with HeLa; 3.7 µM in the experiment with T47D; 1.3 µM with SW1573.

As to `COC(=O)[C@@]1(C)CCC=C2[C@@H]1CC[C@@H](C)[C@]2(C)Cc1c[nH]c2ccc(C(F)(F)F)cc12`, the 50% growth inhibitory concentration (GI50) with WiDr worked out at 18 µM; in experiment [1], 15 µM; in the experiment with A549 it was 15 µM; in the experiment on HeLa, 11 µM; in the experiment on T47D, 15 µM; in the experiment on SW1573, 14 µM.

As for `COC(=O)[C@@]1(C)CCC=C2[C@@H]1CC[C@@H](C)[C@]2(C)Cc1c(C)[nH]c2ccccc12`, the concentration for 50% growth inhibition (GI50) with WiDr was 19 µM; in experiment [1], 14 µM; in the experiment with A549, 15 µM; in the experiment on HeLa, 11 µM; in the experiment with T47D, 17 µM; with SW1573, 14 µM.

As for `COC(=O)[C@@]1(C)CCC=C2[C@@H]1CC[C@@H](C)[C@]2(C)Cc1c(C)[nH]c2ccc(Br)cc12`, the GI50 with WiDr was determined as 15 µM; in experiment [1], 15 µM; in the experiment on A549 it was 15 µM; with HeLa it was 11 µM; in the experiment with T47D it was 16 µM; in the experiment on SW1573 it was 14 µM.

For the compound `COC(=O)[C@@]1(C)CCC=C2[C@@H]1CC[C@@H](C)[C@]2(C)Cc1c(C)[nH]c2ccc(Cl)cc12`, the concentration for 50% growth inhibition (GI50) in the experiment on WiDr came out at 18 µM; in experiment [1] it was 15 µM; in the experiment on A549 it was 17 µM; with HeLa, 12 µM; with T47D, 17 µM; in the experiment with SW1573, 14 µM.

Consider `COC(=O)[C@@]1(C)CCC=C2[C@@H]1CC[C@@H](C)[C@]2(C)Cc1c(C)[nH]c2ccc(F)cc12`, for which the GI50 with WiDr stood at 17 µM; in experiment [1], 14 µM; in the experiment on A549, 15 µM; with HeLa, 11 µM; in the experiment with T47D it was 15 µM; in the experiment with SW1573, 12 µM.

As to `COC(=O)[C@@]1(C)CCC=C2[C@@H]1CC[C@@H](C)[C@]2(C)Cc1c(C)[nH]c2ccc(OC)cc12`, the GI50 is 17 µM in the experiment on WiDr; 16 µM in experiment [1]; 16 µM with A549; 12 µM in the experiment with HeLa; 21 µM in the experiment with T47D; 15 µM with SW1573.

For `COC(=O)[C@@]1(C)CCC=C2[C@@H]1CC[C@@H](C)[C@]2(C)Cc1c(C=O)[nH]c2ccccc12`, the 50% growth inhibitory concentration (GI50) was found to be 20 µM in the experiment on WiDr; 7.5 µM in experiment [1]; 45 µM with A549; 4.4 µM in the experiment on HeLa; 17 µM in the experiment with T47D; 7.9 µM with SW1573. In addition, the minimum inhibitory concentration (MIC) – broadly, the smallest concentration in the dilution series that meets the test's criterion for growth inhibition – in the experiment on Staphylococcus aureus worked out at 50 µM (≈ 19.7 µg/mL).

`Cc1c(C[C@]2(C)C3=CCC[C@](C)(C(=O)O)[C@H]3CC[C@H]2C)c2cc(Cl)ccc2n1C(c1ccccc1)c1ccccc1`: the GI50 was found to be 16 µM with WiDr; 13 µM in experiment [1]; 9.1 µM in the experiment with A549; 5.5 µM in the experiment with HeLa; 13 µM in the experiment with T47D; 13 µM with SW1573.

Turning to `COC(=O)[C@@]1(C)CC[C@@H]2C3=C1CC[C@@H](C)[C@]3(C)Cc1c2[nH]c2ccccc12`, the GI50 with WiDr stood at 4 µM; in experiment [1] it was 3.5 µM; with A549, 4.6 µM; in the experiment on HeLa, 3.2 µM; in the experiment on T47D, 3.4 µM; in the experiment with SW1573 it was 8.3 µM.

As for `COC(=O)[C@@]1(C)CC[C@@H]2C3=C1CC[C@@H](C)[C@]3(C)Cc1c2[nH]c2ccc(C)cc12`, the GI50 with WiDr amounted to 19 µM; in experiment [1] it was 11 µM; in the experiment with A549, 16 µM; with HeLa, 11 µM; in the experiment with T47D it was 16 µM; in the experiment with SW1573 it was 15 µM.

With `COC(=O)[C@@]1(C)CC[C@@H]2C3=C1CC[C@@H](C)[C@]3(C)Cc1c2[nH]c2ccc(OC)cc12`, the 50% growth inhibitory concentration (GI50) came out at 1.2 µM in the experiment with WiDr; 5 µM in experiment [1]; 7.7 µM with A549; 3.9 µM in the experiment on HeLa; 6.5 µM in the experiment on T47D; 5.9 µM with SW1573.

As to `COC(=O)[C@@]1(C)CCC=C2[C@@H]1CC[C@@H](C)[C@]2(C)Cc1c[nH]c2ccccc12`, the GI50 in the experiment with WiDr came out at 8.7 µM; in experiment [1], 4.5 µM; in the experiment on A549, 5 µM; with HeLa it was 3.6 µM; with T47D, 4.2 µM; with SW1573, 7.3 µM.
